Data: ChEMBL document CHEMBL4387722

Columns and labels:
[1] = target: T1, Phosphotyrosine protein phosphatase (Mycobacterium tuberculosis, UniProt A0A045ISB3); test: Inhibition of Mycobacterium tuberculosis His-tagged PtpB expressed in Escherichia coli Rosetta 2 (DE3) using pNPP as substrate after 30 mins by spectrophotometric method
T1 sequence (A0A045ISB3 whole entry): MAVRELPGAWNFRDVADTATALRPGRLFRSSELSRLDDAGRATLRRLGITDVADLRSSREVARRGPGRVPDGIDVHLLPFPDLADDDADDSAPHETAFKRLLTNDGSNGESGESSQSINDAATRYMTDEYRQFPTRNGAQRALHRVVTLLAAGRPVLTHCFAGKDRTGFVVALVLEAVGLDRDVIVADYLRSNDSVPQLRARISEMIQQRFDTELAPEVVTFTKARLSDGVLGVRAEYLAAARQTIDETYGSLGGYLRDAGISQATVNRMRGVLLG

[2] = target: T2, Tyrosine-protein phosphatase non-receptor type 1 (Homo sapiens, UniProt P18031); test: Inhibition of human PTPN1 expressed in Escherichia coli Rosetta 2 (DE3) using pNPP as substrate after 45 mins by spectrophotometric method
T2 sequence (P18031 whole entry): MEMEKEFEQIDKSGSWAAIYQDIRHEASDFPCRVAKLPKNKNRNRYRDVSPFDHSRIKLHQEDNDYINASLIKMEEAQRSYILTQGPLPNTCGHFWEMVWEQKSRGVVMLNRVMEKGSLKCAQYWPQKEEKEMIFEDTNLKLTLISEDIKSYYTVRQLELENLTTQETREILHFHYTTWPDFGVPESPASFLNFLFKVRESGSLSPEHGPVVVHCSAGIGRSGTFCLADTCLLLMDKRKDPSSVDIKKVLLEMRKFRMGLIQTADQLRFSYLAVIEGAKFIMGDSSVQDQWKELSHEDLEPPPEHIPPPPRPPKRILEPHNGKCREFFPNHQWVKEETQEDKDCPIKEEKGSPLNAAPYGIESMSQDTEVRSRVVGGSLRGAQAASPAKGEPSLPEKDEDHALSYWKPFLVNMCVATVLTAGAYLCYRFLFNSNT

[3] = target: T3, Tyrosine-protein phosphatase non-receptor type 2 (Homo sapiens, UniProt P17706); test: Inhibition of human PTPN2 expressed in Escherichia coli Rosetta 2 (DE3) using pNPP as substrate after 45 mins by spectrophotometric method
T3 sequence (P17706 whole entry): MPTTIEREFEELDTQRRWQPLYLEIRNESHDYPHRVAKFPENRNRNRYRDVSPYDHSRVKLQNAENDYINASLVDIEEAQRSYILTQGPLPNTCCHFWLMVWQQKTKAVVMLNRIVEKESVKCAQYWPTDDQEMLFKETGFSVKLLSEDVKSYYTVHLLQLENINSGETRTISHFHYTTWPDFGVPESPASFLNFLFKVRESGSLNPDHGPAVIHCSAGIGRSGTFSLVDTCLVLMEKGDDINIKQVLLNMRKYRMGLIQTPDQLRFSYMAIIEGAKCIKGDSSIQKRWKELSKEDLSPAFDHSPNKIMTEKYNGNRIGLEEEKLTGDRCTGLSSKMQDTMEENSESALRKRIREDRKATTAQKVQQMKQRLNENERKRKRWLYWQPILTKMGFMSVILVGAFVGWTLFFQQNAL

[4] = target: T4, Tyrosine-protein phosphatase non-receptor type 5 (Homo sapiens, UniProt P54829); test: Inhibition of human PTPN5 expressed in Escherichia coli Rosetta 2 (DE3) using pNPP as substrate after 45 mins by spectrophotometric method
T4 sequence (P54829 whole entry): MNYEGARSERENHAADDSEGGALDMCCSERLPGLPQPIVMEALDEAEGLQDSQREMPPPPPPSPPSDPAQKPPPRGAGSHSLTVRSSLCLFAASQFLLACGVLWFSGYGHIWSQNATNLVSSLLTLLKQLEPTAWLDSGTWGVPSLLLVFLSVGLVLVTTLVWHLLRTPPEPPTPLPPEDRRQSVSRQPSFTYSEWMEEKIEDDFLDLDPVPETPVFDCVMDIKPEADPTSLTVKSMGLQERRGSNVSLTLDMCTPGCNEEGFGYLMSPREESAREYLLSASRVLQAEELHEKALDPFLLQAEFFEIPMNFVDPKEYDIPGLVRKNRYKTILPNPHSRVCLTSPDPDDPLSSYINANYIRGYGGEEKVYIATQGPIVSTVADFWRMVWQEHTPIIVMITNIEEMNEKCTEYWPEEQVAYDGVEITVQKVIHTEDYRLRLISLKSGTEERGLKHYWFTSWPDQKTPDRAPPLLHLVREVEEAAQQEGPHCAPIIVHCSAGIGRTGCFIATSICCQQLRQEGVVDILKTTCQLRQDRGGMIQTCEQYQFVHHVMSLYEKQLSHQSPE

[5] = system: Mycobacterium tuberculosis; test: Antitubercular activity against Mycobacterium tuberculosis H37Rv after 5 days at 200 uM relative to control; assay type: functional; details: 120 h
Procedure, shortened: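 M. tuberculosis grown in liquid culture with compound at a fixed 200 μM for 5 days. Growth inhibition expressed as percent of control.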

[6] = Inhibition of refolded rhodanese (unknown origin) preincubated with Escherichia coli GroEL/GroES for 60 mins by measuring rhodanese enzyme activity followed by compound addition by Fe(SCN)3 dye based spectrometric analysis; design: species or system Homo sapiens
[7] = target: T5, Malate dehydrogenase, mitochondrial (Sus scrofa, UniProt P00346); test: Inhibition of refolded pig heart mitochondrial MDH preincubated with Escherichia coli GroEL/GroES for 45 mins using sodium mesoxalate as substrate followed by compound addition and measured after 20 to 30 mins by spectrometric analysis
T5 sequence (P00346 whole entry): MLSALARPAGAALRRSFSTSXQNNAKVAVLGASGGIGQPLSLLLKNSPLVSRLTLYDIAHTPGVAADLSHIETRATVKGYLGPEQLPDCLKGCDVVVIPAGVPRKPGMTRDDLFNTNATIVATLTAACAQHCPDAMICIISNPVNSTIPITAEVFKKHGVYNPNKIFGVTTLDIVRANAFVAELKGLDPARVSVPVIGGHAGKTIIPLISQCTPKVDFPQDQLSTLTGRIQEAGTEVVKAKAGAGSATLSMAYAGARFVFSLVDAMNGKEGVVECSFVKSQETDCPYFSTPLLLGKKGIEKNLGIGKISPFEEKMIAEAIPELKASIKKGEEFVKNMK

E. coli GroEL/ES [8] = target: T6, E. coli GroEL/ES (Escherichia coli, UniProt P0A6F5); test: Inhibition of Escherichia coli GroEL expressed in Escherichia coli DH5alpha/Escherichia coli GroES expressed in Escherichia coli BL21 (DE3) assessed as reduction in GroEL/GroES-mediated denatured rhodanese refolding by measuring rhodanese enzyme activity after 45 mins by Fe(SCN)3 dye based spectrometric analysis
T6 sequence (P0A6F5 whole entry, looked up): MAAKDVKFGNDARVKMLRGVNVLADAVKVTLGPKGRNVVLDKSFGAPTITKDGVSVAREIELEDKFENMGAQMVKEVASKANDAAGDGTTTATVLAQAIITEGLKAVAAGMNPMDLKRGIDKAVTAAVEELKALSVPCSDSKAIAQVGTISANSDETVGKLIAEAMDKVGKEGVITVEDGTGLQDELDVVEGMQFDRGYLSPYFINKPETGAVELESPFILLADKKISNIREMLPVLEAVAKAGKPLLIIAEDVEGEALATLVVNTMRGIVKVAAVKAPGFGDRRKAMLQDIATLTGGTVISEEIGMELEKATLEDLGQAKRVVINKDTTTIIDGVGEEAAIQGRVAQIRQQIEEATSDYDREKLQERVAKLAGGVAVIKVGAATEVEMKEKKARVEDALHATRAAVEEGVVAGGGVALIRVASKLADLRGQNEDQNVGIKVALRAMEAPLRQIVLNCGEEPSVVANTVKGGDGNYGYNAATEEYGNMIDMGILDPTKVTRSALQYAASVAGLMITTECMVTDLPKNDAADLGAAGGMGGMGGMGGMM

E. coli GroEL/ES [9] = target: T6, E. coli GroEL/ES; test: Inhibition of Escherichia coli GroEL expressed in Escherichia coliDH5alpha/Escherichia coli GroES expressed in Escherichia coli BL21 (DE3) assessed as reduction in GroEL/GroES-mediated denatured pig heart mitochondrial MDH refolding by measuring MDH enzyme activity using sodium mesoxalate as substrate after 20 to 40 mins by spectrometric analysis
HSP60/HSP10 = HSP60/HSP10 (Homo sapiens, UniProt P10809); test: Inhibition of human HSP60 expressed in Escherichia coli Rosetta 2(DE3)/human HSP10 expressed in Escherichia coli Rosetta 2(DE3) pLysS cells assessed as reduction in HSP60/HSP10-mediated denatured pig heart mitochondrial MDH refolding by measuring MDH enzyme activity using sodium mesoxalate as substrate after 40 to 60 mins by spectrometric analysis
Chain of HSP60/HSP10 (P10809 whole entry): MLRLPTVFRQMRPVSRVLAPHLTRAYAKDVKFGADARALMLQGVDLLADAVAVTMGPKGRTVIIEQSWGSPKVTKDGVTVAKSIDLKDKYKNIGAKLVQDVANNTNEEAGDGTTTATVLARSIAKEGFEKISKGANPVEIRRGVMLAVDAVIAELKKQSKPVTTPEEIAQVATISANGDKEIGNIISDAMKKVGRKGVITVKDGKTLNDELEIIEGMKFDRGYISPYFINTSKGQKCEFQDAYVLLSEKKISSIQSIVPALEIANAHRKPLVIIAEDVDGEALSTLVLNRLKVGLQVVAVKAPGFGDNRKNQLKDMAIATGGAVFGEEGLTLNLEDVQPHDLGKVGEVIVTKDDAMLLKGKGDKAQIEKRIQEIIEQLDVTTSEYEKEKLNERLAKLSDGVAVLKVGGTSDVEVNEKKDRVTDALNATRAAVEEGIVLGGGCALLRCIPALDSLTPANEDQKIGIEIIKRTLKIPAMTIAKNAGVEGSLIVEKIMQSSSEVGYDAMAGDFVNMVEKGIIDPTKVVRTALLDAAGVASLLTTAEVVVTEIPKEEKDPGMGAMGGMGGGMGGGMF
Chain of HSP60/HSP10 (P61604 whole entry, further chain): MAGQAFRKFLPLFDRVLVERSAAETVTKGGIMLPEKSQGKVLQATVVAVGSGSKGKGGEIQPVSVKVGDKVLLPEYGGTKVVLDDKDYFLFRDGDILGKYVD

[10] = Cytotoxicity against human THLE3 cells assessed as reduction in cell viability after 48 hrs by Alamar blue assay; assay type: cell-based
Procedure, shortened: (§1)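 Alamar Blue viability read-out. Human liver (THLE-3) and kidney (HEK 293) cells incubated with compound for 48 h. Tested in dose-response to derive CC50.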

[11] = Cytotoxicity against human HEK293 cells assessed as reduction in cell viability after 48 hrs by Alamar blue assay; assay type: cell-based; procedure, shortened: as §1

Row | SMILES | IC50 [1] | IC50 [2] | IC50 [3] | IC50 [4] | inhibition at 200 µM [5] | IC50 [6] | IC50 [7] | IC50 (E. coli GroEL/ES [8]) | IC50 (E. coli GroEL/ES [9]) | IC50 (HSP60/HSP10) | CC50 at 48 h [10] | CC50 at 48 h [11]
1 | O=S(=O)(Nc1ccc2oc(-c3ccccc3)nc2c1)c1ccccc1C(F)(F)F | 58 µM | 44 µM | 55 µM | 37 µM | 45% | > 100 µM | > 63 µM | 162 µM | 92 µM | > 100 µM | 59 µM | 80 µM
2 | O=S(=O)(Nc1ccc(-c2nc3ccccc3o2)cc1)c1ccc(Cl)cc1 | 46 µM | 43 µM | 42 µM | 36 µM | 7% | > 100 µM | > 63 µM | 151 µM | > 100 µM | 61 µM | 81 µM | > 100 µM
3 | O=S(=O)(Nc1ccc2oc(-c3ccccc3)nc2c1)c1ccccc1Cl | 50 µM | 40 µM | 42 µM | 35 µM | 13% | > 100 µM | > 63 µM | 103 µM | 90 µM | > 100 µM | 43 µM | 73 µM
4 | COc1ccc(Cl)cc1S(=O)(=O)Nc1ccc2oc(-c3ccccc3)nc2c1 | 31 µM | 27 µM | 25 µM | 37 µM | 0% | > 100 µM | > 63 µM | 105 µM | 81 µM | > 100 µM | 31 µM | 74 µM
5 | O=S(=O)(Nc1ccc(-c2nc3ccccc3o2)cc1)c1ccc(Cl)c(Cl)c1 | 25 µM | 29 µM | 33 µM | 30 µM | 37% | > 100 µM | > 63 µM | 104 µM | 43 µM | 25 µM | 84 µM | > 100 µM
6 | Cc1ccc(S(=O)(=O)Nc2ccc(-c3nc4ccccc4o3)cc2)cc1 | 52 µM | 42 µM | 49 µM | 45 µM | 28% | > 100 µM | > 63 µM | 157 µM | > 100 µM | > 100 µM | 82 µM | 88 µM
7 | O=S(=O)(Nc1ccc(-c2nc3ccccc3o2)cc1)c1ccccc1O | 31 µM | 33 µM | 57 µM | 36 µM | 0% | > 100 µM | > 63 µM | 126 µM | 83 µM | > 100 µM | 81 µM | > 100 µM
8 | O=S(=O)(Nc1ccc(-c2nc3ccccc3o2)cc1)c1ccccc1Cl | 47 µM | 59 µM | 64 µM | 51 µM | 11% | > 100 µM | > 63 µM | 171 µM | 86 µM | > 100 µM | > 100 µM | > 100 µM
9 | O=S(=O)(Nc1ccc(-c2nc3ccccc3o2)cc1)c1cccc(Cl)c1 | 43 µM | 37 µM | 67 µM | 545 µM | 33% | > 100 µM | > 63 µM | 168 µM | 79 µM | 54 µM | 83 µM | > 100 µM
10 | O=S(=O)(Nc1ccc2oc(-c3ccccc3)nc2c1)c1cccc(C(F)(F)F)c1 | 77 µM | 83 µM | 76 µM | 45 µM | 41% | > 100 µM | > 63 µM | 180 µM | 95 µM | > 100 µM | 58 µM | > 100 µM
